This is a sample that favours compounds with a hit; in the whole collection about 2.1% have one here.
Xi reactivation = reactivates the inactive X chromosome in mouse fibroblasts | XiGFP mouse fibroblasts, % GFP-positive cells imaging, 3 d; cells co-treated with 5-aza-dC sensitizer; scaled so ellipticine positive control = 100% | activation, % at 7.58 µM | 0.055% of 360,000 active;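 active = mean normalized replicate activation at least 10% and every replicate at or above 10%; inconclusive = only one of the two criteria met; inactive = mean below 10% and not all replicates reach 10%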;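 note: 0% = median of on-plate neutral control wells and 100% = ellipticine 6 µM median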
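material = 68-5-11 XiGFP fibroblast line | medium = DMEM plus 5-aza-dC sensitizer | schedule = 3 days compound exposure | benchmarks = positive control ellipticine, 6 µM final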
Statin myotox sup = suppression of simvastatin myotoxicity. C2C12 myotubes + simvastatin, ATP luminescence, 48 h; scaled: DMSO 0, geranylgeraniol control 100. rescue of ATP level, % at 7.49 µM. 0.78% of 330,000 active. AID 602340;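 active = mean ATP rescue above about 67%, or every replicate alone reaching that limit, limit read from the data, passing the limit was not always enough; inconclusive = no clear call, values can overlap the other calls; inactive = mean under the limit and some replicate under it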;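 note: myotubes were challenged with 10 µM simvastatin during compound exposure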
Cneo AK release = Cryptococcus neoformans lysis via adenylate kinase release; C. neoformans lysis, adenylate kinase release luminescence, 4 h; normalised: neutral wells 0, clomiphene wells 100; lysis activity, % at 15 µM; 0.2% of 360,000 active; AID 651654;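 active = mean lysis activity across replicates of at least 80%, whatever share of replicates individually reach that level; inactive = mean lysis activity below 80%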
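Test system: log-phase Cryptococcus neoformans yeast cells. Input: 5 × 10^6 yeast cells/mL. Medium: fresh YPD growth medium. Doses: single dose. Incubation: static 4 h at 37 °C with compound, 1 h detection. Measured by: luminescent adenylate kinase detection reagent. Read-out: signal increase indicating cell lysis. Benchmarks: Clomiphene.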
DENV2 CPE rescue = DENV2-induced cell death inhibition. DENV2-infected cells, cytopathic effect rescue, plate reader. CPE inhibition, % at 9.99 µM. 1.7% of 350,000 active; in the data active = CPE inhibition above about 20%, passing the limit was not always enough; inconclusive = no clear call, values can overlap the other calls; tested in BHK-21 cells;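 note: 0% = median of neutral control wells and 100% = median of positive control wells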
* hit, by the source's call; ? = inconclusive; · = no result shown.

SMILES	Xi reactivation	Statin myotox sup	Cneo AK release	DENV2 CPE rescue
C[C@H](CO)N1C[C@H](C)[C@H](CN(C)Cc2ccc3c(c2)OCO3)Oc2ccc(NS(C)(=O)=O)cc2C1=O	0	-5	-2	-3
CO[C@@H]1CN(C)C(=O)c2ccc(NC(=O)CC(F)(F)F)cc2OC[C@H](C)N(C(=O)C2CCOCC2)C[C@H]1C	·	·	·	-2
CN1C(=O)c2cc(NC(=O)c3cccs3)ccc2OC[C@H]2O[C@H](CC(=O)NCCN3CCCCC3)CC[C@H]21	0	-12	63	4
CN=C(Nc1cc(C)nn1CCC#N)c1ccc(F)cc1	·	-17	-1	-1
CCCNC(=O)N1C[C@@H](C)[C@@H](OC)CN(C)C(=O)c2cc(NC(=O)C3CCC3)ccc2OC[C@H]1C	1	6	·	·
O=C(NCC[C@@H]1CC[C@H](NC(=O)C2CCCC2)[C@@H](CO)O1)c1cnccn1	0	5	-3	0
O=C(C[C@H]1C=C[C@H](NC(=O)Nc2ccccc2F)[C@@H](CO)O1)NCc1ccc(F)cc1	0	2	-2	-1
COc1ccc(Cl)cc1NC(=O)CC(C)=O	·	92*	5	·
COc1ccc2c3c([nH]c2c1)[C@@H](CO)N(C(=O)NC(C)C)CC31CN(C(=O)NC2CCCC2)C1	0	·	·	·
CC(C)NC(=O)N(C)C[C@H]1Oc2ncc(-c3cccc(C#N)c3)cc2C(=O)N([C@H](C)CO)C[C@@H]1C	0	-10	0	7
Oc1ccccc1C=NCC(O)c1ccccc1 (stereo unspecified)	0	·	0	76*
c1ccc(N2CCN(Cc3nc4ccccc4[nH]3)CC2)nc1	0	9	19	-5
CC(C)NC(=O)Nc1ccc2c(c1)C(=O)N([C@@H](C)CO)C[C@@H](C)[C@@H](CN(C)C(=O)NC(C)C)O2	0	-14	48	0
CC1(C)C[C@H]2C3=CCC4[C@@]5(C)CC[C@H](O)[C@](C)(CO)C5CC[C@@]4(C)[C@]3(C)CC[C@@]2(C)[C@H](O)[C@@H]1O (stereo partly specified)	·	-1	0	7
O=C(C1CCCCC1)N1CC2(C1)[C@@H](c1ccccc1)[C@H](CO)N2Cc1nccs1	0	·	·	6
C[C@H](CO)N1C[C@H](C)[C@H](CN(C)Cc2ccncc2)Oc2ccc(NC(=O)Cn3cnnn3)cc2CC1=O	0	-22	0	23*
COc1ccc(S(=O)(=O)N(C)C[C@@H]2Oc3c(NC(=O)CCCCCC(=O)Nc4ccccc4N)cccc3C(=O)N([C@H](C)CO)C[C@@H]2C)cc1	0	·	·	36*
O=C(Nc1cccc(Cl)c1)c1nc[nH]c1C(=O)NCCCNC(=O)c1[nH]cnc1C(=O)Nc1cccc(Cl)c1	0	106*	1	·
CCS(=O)(=O)N1CCCCN2[C@H](C1)[C@@H](c1ccc(C#Cc3ccccc3OC)cc1)[C@@H]2CO	0	·	47	40*
Cn1c(CSc2nc3ccccc3s2)nc2ccccc21	·	18	14	·
CCCNC(=O)N1CC2(CN(S(=O)(=O)c3ccc(OC)cc3)C2)c2c(n(C)c3cc(OC)ccc23)[C@@H]1CO	0	·	·	11
C[C@H](CO)N1C[C@H](C)[C@@H](CN(C)CC2CCCCC2)Oc2ccc(NC(=O)Nc3cccc4ccccc34)cc2CC1=O	0	17	-2	4
CN(C)CC(=O)N[C@@H]1CC[C@H](CCn2cc(C3CCCCC3)nn2)O[C@H]1CO	0	1	-5	9
CN(C)CC(=O)Nc1ccc2c(c1)[C@H]1C[C@H](CC(=O)NC3CCCCC3)O[C@@H](CO)[C@H]1O2	0	-2	52	86*
Oc1cc(NCc2ccc(F)cc2)cc2cccnc12	1	-161	-1	-8
SMILES	Xi reactivation	Statin myotox sup	Cneo AK release	DENV2 CPE rescue
c1ccn2c(c1)nc1c2nc2ccccn21	·	168*	1	·
O=C(C[C@@H]1CC[C@@H](NC(=O)CC2CC2)[C@@H](CO)O1)NCC(F)(F)F	0	-9	8	62*
CCOC(=O)c1[nH]c2ccc(OC)cc2c1NC(=O)CCN1CCCC(C)C1 (stereo unspecified)	·	145*	-2	·
O=S(=O)(c1ccc(-c2ccccc2)cc1)N1[C@@H]2CNC[C@H]1C2c1ccc(-c2ccccc2)cc1 (stereo partly specified)	0	·	·	·
COc1ccc(S(=O)(=O)Nc2ccccc2C(=O)OC2CCCN(C)C2)cc1OC (stereo unspecified)	·	82*	4	·
Nn1c(SCC(=O)N2CCN(S(=O)(=O)c3ccccc3)CC2)nnc1-c1cccs1	·	126*	-1	·
CCCCN(CC)CCCNC(=O)c1cc2c(=O)n(CC)c3ccccc3c2s1	0	97*	-1	-1
CN1/C(=C/C=C(C#N)C#N)C(C)(C)c2ccccc21	25*	2	1	3
O=C(CCNC(=O)c1ccco1)NCCc1ccc(Cl)cc1	0	·	-2	-1
COc1ccccc1C#Cc1ccc2c(c1)[C@H]1[C@H](CCN1C(=O)c1ccc(F)cc1)[C@@H](CO)N2	0	·	·	54*
CSC1=N/C(=C\c2ccc(C)cc2)C(=O)S1	·	2	-2	·
CC(=O)c1cccc(NC(=O)NC2CCCCCCC2)c1	0	·	-1	-2
CCC(=O)N1CC2(C1)[C@H](c1ccc(-c3ccccc3)cc1)[C@@H](CO)N2C(C)=O	0	·	·	-5
CCOC(=O)N1CCN(C(C(=O)NC2CCCC2)C(C)C)CC1 (stereo unspecified)	0	·	·	30*
C[C@H](CO)N1C[C@H](C)[C@@H](CN(C)Cc2ccc(Oc3ccccc3)cc2)Oc2ccc(NC(=O)Nc3cccc4ccccc34)cc2C1=O	0	·	-1	20
C[C@@H]1CN([C@@H](C)CO)C(=O)c2cc(C#CCC3CCCC3)cnc2O[C@H]1CN(C)S(=O)(=O)c1cccs1	0	-5	0	38*
CC(=O)C1=C(C)Nc2ncnn2C1c1ccccc1OCc1ccccc1 (stereo unspecified)	·	114*	1	·
CCC(=O)N1C[C@H](C)[C@@H](OC)CN(C)C(=O)c2ccc(NC(=O)Nc3ccc(Cl)cc3)cc2OC[C@@H]1C	0	·	·	-7
COc1ccc(N(CC(=O)N2CCN(C)CC2)S(=O)(=O)c2cc(C)ccc2OC)cc1Cl	0	·	0	83*

Assay outcomes: PubChem BioAssay, Broad Institute
